From ChEMBL document CHEMBL1649351, “Synthesis, in vitro antimicrobial and in vivo antitumor evaluation of novel pyrimidoquinolines and its nucleoside derivatives” (Eur J Med Chem, 2011)

Key:
HepG2 [1] = assay: Antitumor activity against human HepG2 cells xenografted in Swiss albino mouse assessed as increase of mouse survival at 10 ug/kg, ip for 10 days (reference value: 22 +/- 1.90 day); assay type: functional
HeLa [2] = assay: Antitumor activity against human HeLa cells xenografted in Swiss albino mouse assessed as increase mouse life span at 10 ug/kg, ip for 10 days relative to control; assay type: functional
HepG2 [3] = assay: Antitumor activity against human HepG2 cells xenografted in Swiss albino mouse assessed as increase mouse life span at 10 ug/kg, ip for 10 days relative to control; assay type: functional
Lactococcus lactis = assay: Antibacterial activity against Streptococcus lactis at 50 mg/disk after 24 to 28 hrs by agar disk diffusion method; assay type: functional
Mus musculus [4] = assay: Acute toxicity in human HepG2 cells xenografted ip dosed Swiss albino mouse assessed as mortality measured up to 2 weeks; assay type: organism-based; conditions: in vivo, 336 h
Summary of the method: (§1)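 Adult Swiss albino mice were fasted 12 h and randomised into groups of 10. Each group got one i.p. dose from a graded series, given at 1 ml/kg body weight; controls got vehicle alone. Food and water were returned right after dosing. Mortality was followed for up to two weeks, and LD50 was taken as the dose giving 50% mortality.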

Mus musculus [5] = assay: Acute toxicity in human HeLa cells xenografted ip dosed Swiss albino mouse assessed as mortality measured up to 2 weeks; assay type: organism-based; conditions: in vivo, 336 h; summary of the method: as §1
Candida albicans = assay: Antifungal activity against Candida albicans at 50 mg/disk after 5 days by agar disk diffusion method; assay type: functional
Escherichia coli = assay: Antibacterial activity against Escherichia coli at 50 mg/disk after 24 to 28 hrs by agar disk diffusion method; assay type: functional
Bacillus subtilis = assay: Antibacterial activity against Bacillus subtilis at 50 mg/disk after 24 to 28 hrs by agar disk diffusion method; assay type: functional
HeLa [6] = assay: Antitumor activity against human HeLa cells xenografted in Swiss albino mouse assessed as increase of mouse survival at 10 ug/kg, ip for 10 days (reference value: 22 +/- 1.90 day); assay type: functional
Nakaseomyces glabratus = assay: Antifungal activity against Candida glabrata at 50 mg/disk after 5 days by agar disk diffusion method; assay type: functional
Pseudomonas aeruginosa = assay: Antibacterial activity against Pseudomonas aeruginosa at 50 mg/disk after 24 to 28 hrs by agar disk diffusion method; assay type: functional

Compound	Survival (HepG2 [1]) [days]	Activity (HeLa [2]) [%]	Activity (HepG2 [3]) [%]	diameter of the inhibition zone (DIZ) (Lactococcus lactis) [mm]	LD50 (Mus musculus [4]) [mg/kg]	LD50 (Mus musculus [5]) [mg/kg]	diameter of the inhibition zone (DIZ) (Candida albicans) [mm]	diameter of the inhibition zone (DIZ) (Escherichia coli) [mm]	diameter of the inhibition zone (DIZ) (Bacillus subtilis) [mm]	Survival (HeLa [6]) [days]	diameter of the inhibition zone (DIZ) (Nakaseomyces glabratus) [mm]	diameter of the inhibition zone (DIZ) (Pseudomonas aeruginosa) [mm]	inhibition zone (IZ) (Nakaseomyces glabratus) [mm]
CSc1nc2c(c(=O)n1C)C(c1ccc([N+](=O)[O-])cc1)C1=C(CC(C)(C)CC1=O)N2 (configuration not stated)	34	48	50	13	0.098	0.111	8	15	15	28	6	14	
CC1(C)CC(=O)C2=C(C1)Nc1nc3n(N)c(-c4ccccc4)cn3c(=O)c1C2c1ccc([N+](=O)[O-])cc1 (configuration not stated)				20			8	23	20		6	23	
COc1ccc(/C=N\Nc2nc3c(c(=O)[nH]2)C(c2ccc([N+](=O)[O-])cc2)C2=C(CC(C)(C)CC2=O)N3)cc1 (configuration not stated)				16			7	17	15		8	16	
CSc1nc2c(c(=O)[nH]1)C(c1ccc([N+](=O)[O-])cc1)C1=C(CC(C)(C)CC1=O)N2[C@@H]1O[C@H](CO)[C@@H](O)[C@H](O)[C@H]1O (some centres not stated)	38	61	60	19	0.115	0.119	8	23	21	36	9	23	
CSc1nc2c(c(=O)[nH]1)C(c1ccc([N+](=O)[O-])cc1)C1=C(CC(C)(C)CC1=O)N2[C@@H]1O[C@H](COC(C)=O)[C@H](OC(C)=O)[C@H](OC(C)=O)[C@H]1OC(C)=O (some centres not stated)				19			7	25	20		8	23	
CC1(C)CC(=O)C2=C(C1)Nc1nc(Nn3c(=O)c4cc5c(=O)n(Nc6nc7c(c(=O)[nH]6)C(c6ccc([N+](=O)[O-])cc6)C6=C(CC(C)(C)CC6=O)N7)c(=O)c5cc4c3=O)[nH]c(=O)c1C2c1ccc([N+](=O)[O-])cc1 (configuration not stated)	38	53	58	25	0.099	0.099	13	23	22	29	12	22	
CC1(C)CC(=O)C2=C(C1)Nc1nc(NN)[nH]c(=O)c1C2c1ccc([N+](=O)[O-])cc1 (configuration not stated)	28	38	31	15	0.089	0.1	9	15	15	29	8	15	
CSc1nc2c(c(=O)[nH]1)C(c1ccc([N+](=O)[O-])cc1)C1=C(CC(C)(C)CC1=O)N2[C@@H]1O[C@H](COC(C)=O)[C@@H](OC(C)=O)[C@@H]1OC(C)=O (some centres not stated)				20			8	21	19		9	23	
CC1(C)CC(=O)C2=C(C1)Nc1nc3[nH]nc(-c4ccc(Cl)cc4)n3c(=O)c1C2c1ccc([N+](=O)[O-])cc1 (configuration not stated)	36	57	51	15	0.095	0.089	9	18	18	34	7	17	
CC1(C)CC(=O)C2=C(C1)Nc1nc(N/N=C\c3ccccc3)[nH]c(=O)c1C2c1ccc([N+](=O)[O-])cc1 (configuration not stated)				18			7	17	17		6	16	
CC1(C)CC(=O)C2=C(C1)Nc1nc3[nH]ncn3c(=O)c1C2c1ccc([N+](=O)[O-])cc1 (configuration not stated)	31	51	55	20	0.1	0.098	9	19	20	30	9	18	
CC1(C)CC(=O)C2=C(C1)Nc1nc3[nH]nnn3c(=O)c1C2c1ccc([N+](=O)[O-])cc1 (configuration not stated)				18			12	20	23		10	19	
NYSTATIN													20
CSc1nc2c(c(=O)[nH]1)C(c1ccc([N+](=O)[O-])cc1)C1=C(CC(C)(C)CC1=O)N2[C@@H]1O[C@H](COC(C)=O)[C@@H](OC(C)=O)[C@H](OC(C)=O)[C@H]1OC(C)=O (some centres not stated)	36	61	66	20	0.109	0.111	8	23	20	37	8	22	
CCn1cc(C(=O)O)c(=O)c2ccc(C)nc21 [NALIDIXIC ACID]				25				25	25			25	
CSc1nc2c(c(=O)[nH]1)C(c1ccc([N+](=O)[O-])cc1)C1=C(CC(C)(C)CC1=O)N2[C@@H]1OC[C@@H](O)[C@@H](O)[C@@H]1O (some centres not stated)	37	66	60	18	0.11	0.116	7	24	20	38	8	23	
CC1(C)CC(=O)C2=C(C1)Nc1nc(N)[nH]c(=O)c1C2c1ccc([N+](=O)[O-])cc1 (configuration not stated)	35	50	49	20	0.095	0.09	9	27	25	31	9	23	
CSc1nc2c(c(=O)[nH]1)C(c1ccc([N+](=O)[O-])cc1)C1=C(CC(C)(C)CC1=O)N2 (configuration not stated)				14			7	13	13		8	14	
Cc1n[nH]c2nc3c(c(=O)n12)C(c1ccc([N+](=O)[O-])cc1)C1=C(CC(C)(C)CC1=O)N3 (configuration not stated)				21			11	18	18		11	22	
CSc1nc2c(c(=O)[nH]1)C(c1ccc([N+](=O)[O-])cc1)C1=C(CC(C)(C)CC1=O)N2[C@@H]1O[C@H](CO)[C@H](O)[C@H](O)[C@H]1O (some centres not stated)				20			8	22	21		7	22	
